# Activity calls are given as the source filed them. No cut-off for these calls is given here.
# Experiments:
# [1] = system: CHO; test: Modulation of gamma-secretase in CHO cells overexpressing APP V717 mutant assessed as effect on amyloid beta40 level after 17 hrs by ELISA; assay type: cell-based; settings: Cricetulus griseus
# In short: (§1)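 CHO cells overexpressing APP V717F; Aβ42, Aβ40 and Aβ38 quantified together in each well by multiplex Aβ ELISA. EC50 is the mean of at least two determinations.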
# [2] = Plasma concentration in CF1 mouse at 30 mg/kg, po after 4 hrs; assay type: ADME, organism-based; parameters: dose 30 mg/kg, route oral
# In short: (§2)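 Wild-type (CF-1) mice given compound orally as a solution in ethanol:propylene glycol:10% solutol (1:1:8). Animals sacrificed 4 h post-dose; brain and plasma collected for drug exposure and Aβ levels.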
# [3] = system: Mus musculus; test: Antialzheimer activity in CF1 mouse assessed as reduction in amyloid beta42 level in brain at 30 mg/kg, po after 4 hrs by ELISA; assay type: functional; parameters: scale not given: the % may be the effect or the level left
# In short: (§3)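 Wild-type CF-1 mice received a single oral dose as a solution in ethanol:propylene glycol:10% solutol (1:1:8). Animals were sacrificed 4 h after dosing. Brain and plasma were collected for drug concentration and Aβ levels. Aβ change was expressed relative to vehicle-treated controls.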
# [4] = Modulation of gamma-secretase in CHO cells overexpressing APP V717 mutant assessed as reduction in amyloid beta42 level after 17 hrs by ELISA; assay type: cell-based; settings: Cricetulus griseus; in short: as §1
# [5] = system: CHO; test: (§4) Modulation of gamma-secretase in CHO cells overexpressing APP V717 mutant assessed as increase in amyloid beta38 level after 17 hrs by ELISA; assay type: cell-based; settings: Cricetulus griseus; in short: as §1
# [6] = Drug uptake in CF1 mouse brain at 30 mg/kg, po after 4 hrs; assay type: ADME, organism-based; parameters: dose 30 mg/kg, route oral; settings: read-out: Drug uptake; in short: as §3
# [7] = Modulation of gamma-secretase
# [8] = Drug uptake in CF1 mouse brain at 50 mg/kg, po after 4 hrs; assay type: ADME, organism-based; parameters: dose 50 mg/kg, route oral; settings: read-out: Drug uptake; in short: as §3
# [9] = Plasma concentration in CF1 mouse at 50 mg/kg, po after 4 hrs; assay type: ADME, organism-based; parameters: dose 50 mg/kg, route oral; in short: as §2
# [10] = system: Mus musculus; test: Antialzheimer activity in CF1 mouse assessed as reduction in amyloid beta42 level in brain at 50 mg/kg, po after 4 hrs by ELISA; assay type: functional; in short: as §3
# [11] = system: Brain; test: Drug uptake in CF1 mouse brain at 10 mg/kg, po; assay type: ADME, organism-based; parameters: dose 10 mg/kg, route oral; settings: in vivo, read-out: Drug uptake; in short: as §3
# [12] = as §4; assay type: cell-based; settings: Cricetulus griseus; in short: as §1
# [13] = target: Voltage-gated inwardly rectifying potassium channel KCNH2 (Homo sapiens, UniProt Q12809); test: Inhibition of human ERG by patch clamp assay
# Voltage-gated inwardly rectifying potassium channel KCNH2, sequence (Q12809 whole entry): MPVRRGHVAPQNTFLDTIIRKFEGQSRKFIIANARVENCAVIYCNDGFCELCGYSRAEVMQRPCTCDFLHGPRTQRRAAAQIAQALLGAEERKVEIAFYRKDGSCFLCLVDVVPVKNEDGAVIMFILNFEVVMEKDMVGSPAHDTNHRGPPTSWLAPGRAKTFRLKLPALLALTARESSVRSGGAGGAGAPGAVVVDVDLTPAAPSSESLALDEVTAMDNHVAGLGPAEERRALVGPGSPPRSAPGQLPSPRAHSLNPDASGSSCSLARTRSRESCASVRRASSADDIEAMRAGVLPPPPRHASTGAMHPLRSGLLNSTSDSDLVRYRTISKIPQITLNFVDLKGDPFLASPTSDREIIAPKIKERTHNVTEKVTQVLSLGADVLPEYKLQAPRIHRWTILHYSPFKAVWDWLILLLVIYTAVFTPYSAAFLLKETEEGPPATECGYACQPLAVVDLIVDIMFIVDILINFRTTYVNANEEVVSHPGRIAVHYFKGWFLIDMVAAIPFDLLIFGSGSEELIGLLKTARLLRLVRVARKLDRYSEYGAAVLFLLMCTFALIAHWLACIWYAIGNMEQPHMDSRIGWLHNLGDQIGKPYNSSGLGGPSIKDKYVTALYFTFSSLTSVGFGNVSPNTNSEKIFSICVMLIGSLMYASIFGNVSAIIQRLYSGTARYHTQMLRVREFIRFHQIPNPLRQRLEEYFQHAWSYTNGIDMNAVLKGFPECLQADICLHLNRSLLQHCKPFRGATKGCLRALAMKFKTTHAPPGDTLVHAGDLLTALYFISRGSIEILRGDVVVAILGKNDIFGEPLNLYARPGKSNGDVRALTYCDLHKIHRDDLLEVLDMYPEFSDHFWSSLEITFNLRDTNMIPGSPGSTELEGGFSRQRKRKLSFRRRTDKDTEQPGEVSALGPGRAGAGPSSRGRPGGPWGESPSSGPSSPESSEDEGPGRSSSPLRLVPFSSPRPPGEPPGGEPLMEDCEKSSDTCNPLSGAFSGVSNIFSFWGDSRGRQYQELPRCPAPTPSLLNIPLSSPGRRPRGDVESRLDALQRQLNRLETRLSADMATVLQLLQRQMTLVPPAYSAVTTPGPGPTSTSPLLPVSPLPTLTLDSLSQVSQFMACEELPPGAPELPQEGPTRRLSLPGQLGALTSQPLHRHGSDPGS
# In short: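 hERG was tested in an automated FastPatch patch-clamp assay, giving an EC50 readout.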
# [14] = system: Mus musculus; test: Antialzheimer activity in CF1 mouse assessed as reduction in amyloid beta 42 level in brain at 10 mg/kg, po; assay type: functional; parameters: scale not given: the % may be the effect or the level left; in short: as §3
# [15] = system: Plasma; test: Plasma concentration in CF1 mouse at 10 mg/kg, po; assay type: ADME, organism-based; parameters: dose 10 mg/kg, route oral; settings: in vivo; in short: as §2
# [16] = system: Cynomolgus monkey; test: Antialzheimer activity in cynomolgus monkey assessed as effect on amyloid beta 40 level in plasma at 10 mg/kg, po at 5 hrs; assay type: functional, organism-based; parameters: dose 10 mg/kg; settings: Macaca fascicularis
# [17] = system: Mus musculus; test: Antialzheimer activity in CF1 mouse assessed as increase in amyloid beta 38 level in brain at 10 mg/kg, po; assay type: functional, organism-based; parameters: dose 10 mg/kg; in short: as §3
# [18] = system: Rattus norvegicus; test: Antialzheimer activity in Fischer rat assessed as increase in amyloid beta 38 level in brain at 10 mg/kg, po after 4 hrs; assay type: functional, organism-based; parameters: dose 10 mg/kg
# [19] = target: Neurogenic locus notch homolog protein 1 (Homo sapiens) (UniProt P46531); test: Inhibition of NICD-mediated HES1 protein expression in human H4 cells at 10 uM after 24 hrs by Western blot analysis; assay type: cell-based
# Neurogenic locus notch homolog protein 1 (Homo sapiens), sequence (P46531 whole entry): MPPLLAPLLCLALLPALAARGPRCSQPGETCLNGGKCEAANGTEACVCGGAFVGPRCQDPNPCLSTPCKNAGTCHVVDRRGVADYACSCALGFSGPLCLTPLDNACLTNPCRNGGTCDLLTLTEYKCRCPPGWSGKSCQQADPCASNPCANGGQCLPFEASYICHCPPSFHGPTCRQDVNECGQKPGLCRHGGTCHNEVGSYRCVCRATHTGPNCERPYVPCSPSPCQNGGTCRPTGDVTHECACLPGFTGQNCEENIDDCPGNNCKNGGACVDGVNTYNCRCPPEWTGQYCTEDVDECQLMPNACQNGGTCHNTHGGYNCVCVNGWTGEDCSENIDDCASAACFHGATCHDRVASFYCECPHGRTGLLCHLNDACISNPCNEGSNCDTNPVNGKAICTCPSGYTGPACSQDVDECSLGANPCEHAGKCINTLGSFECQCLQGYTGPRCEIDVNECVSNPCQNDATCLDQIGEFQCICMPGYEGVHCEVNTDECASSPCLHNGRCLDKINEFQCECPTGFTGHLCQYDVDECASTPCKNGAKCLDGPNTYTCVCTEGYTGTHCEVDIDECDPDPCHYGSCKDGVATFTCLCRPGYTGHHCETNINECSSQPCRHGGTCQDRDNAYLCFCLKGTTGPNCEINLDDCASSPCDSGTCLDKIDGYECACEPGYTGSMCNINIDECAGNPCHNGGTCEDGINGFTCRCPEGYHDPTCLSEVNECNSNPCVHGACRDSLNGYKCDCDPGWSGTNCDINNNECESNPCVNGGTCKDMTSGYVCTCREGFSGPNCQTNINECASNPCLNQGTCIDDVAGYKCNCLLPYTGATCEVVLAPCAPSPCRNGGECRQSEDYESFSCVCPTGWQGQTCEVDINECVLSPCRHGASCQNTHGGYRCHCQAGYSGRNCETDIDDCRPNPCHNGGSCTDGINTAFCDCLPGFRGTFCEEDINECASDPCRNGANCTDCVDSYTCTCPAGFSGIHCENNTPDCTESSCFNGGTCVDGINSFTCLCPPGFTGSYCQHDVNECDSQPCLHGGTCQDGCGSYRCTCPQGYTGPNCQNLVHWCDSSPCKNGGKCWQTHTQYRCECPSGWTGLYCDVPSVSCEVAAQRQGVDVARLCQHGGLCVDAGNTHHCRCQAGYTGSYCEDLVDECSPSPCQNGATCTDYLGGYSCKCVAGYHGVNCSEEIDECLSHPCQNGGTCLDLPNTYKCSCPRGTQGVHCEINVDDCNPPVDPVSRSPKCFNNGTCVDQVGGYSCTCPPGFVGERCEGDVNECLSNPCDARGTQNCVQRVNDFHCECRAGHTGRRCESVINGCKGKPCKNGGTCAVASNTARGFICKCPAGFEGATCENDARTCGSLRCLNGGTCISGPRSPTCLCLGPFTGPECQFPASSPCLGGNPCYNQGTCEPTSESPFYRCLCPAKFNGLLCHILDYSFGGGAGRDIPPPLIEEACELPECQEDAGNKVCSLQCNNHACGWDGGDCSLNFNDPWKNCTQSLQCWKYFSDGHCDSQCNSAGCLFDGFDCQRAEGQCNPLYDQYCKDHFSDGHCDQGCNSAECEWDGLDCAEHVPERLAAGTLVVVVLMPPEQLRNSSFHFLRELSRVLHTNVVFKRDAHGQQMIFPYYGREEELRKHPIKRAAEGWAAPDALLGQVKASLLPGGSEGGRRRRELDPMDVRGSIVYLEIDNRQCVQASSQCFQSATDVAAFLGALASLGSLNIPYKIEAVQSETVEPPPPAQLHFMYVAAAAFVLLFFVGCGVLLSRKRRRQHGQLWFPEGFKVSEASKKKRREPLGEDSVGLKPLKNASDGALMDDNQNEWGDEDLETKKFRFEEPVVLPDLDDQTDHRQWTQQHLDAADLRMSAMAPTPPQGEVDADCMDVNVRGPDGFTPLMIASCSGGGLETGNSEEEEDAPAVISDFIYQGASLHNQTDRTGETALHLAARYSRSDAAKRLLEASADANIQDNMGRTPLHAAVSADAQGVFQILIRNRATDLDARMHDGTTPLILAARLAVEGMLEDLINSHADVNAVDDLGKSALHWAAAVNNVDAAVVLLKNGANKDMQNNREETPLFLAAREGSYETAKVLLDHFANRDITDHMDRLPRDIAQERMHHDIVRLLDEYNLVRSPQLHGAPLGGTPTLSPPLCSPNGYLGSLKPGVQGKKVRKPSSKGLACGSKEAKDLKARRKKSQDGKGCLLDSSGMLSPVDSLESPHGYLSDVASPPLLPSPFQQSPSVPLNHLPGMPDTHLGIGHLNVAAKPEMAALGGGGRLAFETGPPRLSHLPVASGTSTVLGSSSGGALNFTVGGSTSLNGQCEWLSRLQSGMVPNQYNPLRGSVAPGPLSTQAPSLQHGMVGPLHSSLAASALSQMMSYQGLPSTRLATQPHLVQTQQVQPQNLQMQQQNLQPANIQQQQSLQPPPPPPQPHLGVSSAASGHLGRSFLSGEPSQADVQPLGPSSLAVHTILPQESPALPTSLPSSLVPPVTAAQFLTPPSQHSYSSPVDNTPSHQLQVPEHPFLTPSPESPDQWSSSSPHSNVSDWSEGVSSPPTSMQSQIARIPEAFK
# [20] = system: Cynomolgus monkey; test: Antialzheimer activity in cynomolgus monkey assessed as increase in amyloid beta 38 level in plasma at 10 mg/kg, po at 5 hrs; assay type: functional, organism-based; parameters: dose 10 mg/kg; settings: Macaca fascicularis
# [21] = system: Rattus norvegicus; test: Antialzheimer activity in Fischer rat assessed as effect on amyloid beta 40 level in brain at 10 mg/kg, po after 4 hrs; assay type: functional, organism-based; parameters: dose 10 mg/kg
# [22] = system: Mus musculus; test: Antialzheimer activity in CF1 mouse assessed as effect on amyloid beta 40 level in brain at 10 mg/kg, po; assay type: functional, organism-based; parameters: dose 10 mg/kg; in short: as §3
# [23] = Ratio of tarenflurbil EC50 to compound EC50 for gamma-secretase
# [24] = system: Rattus norvegicus; test: Antialzheimer activity in F344 rat assessed as reduction in amyloid beta42 level in brain at 30 mg/kg, po after 4 hrs by ELISA; assay type: functional, organism-based; parameters: dose 30 mg/kg
SMILES,concentration at 4 h [2] [µM],EC50 [4] [nM],concentration at 4 h [6] [µM],Activity [1],Activity [3],Activity [5],also measured
C[C@@H](C(=O)O)c1ccc(-c2ccccc2)c(F)c1 [TARENFLURBIL],–,–,–,–,–,–,EC50 [7]: 300000 nM
CC(C)(C)c1ccc(-c2cc(CC(=O)O)ccc2C(c2ccc(F)cc2)N2CCC(C(F)(F)F)CC2)cc1 (stereo unspecified),–,560,–,inactive,–,Active,concentration at 4 h [8]: 1 µM; concentration at 4 h [9]: 6.3 µM; Activity [10]: inactive
CC1CCN(C(c2ccc(C(F)(F)F)cc2)c2ccc(C(C)C(=O)O)cc2-c2ccc(C(F)(F)F)cc2)CC1 (stereo unspecified),20.5,180,14,inactive,inactive,Active,–
CC1CCN(C(c2ccc(F)cn2)c2ccc(C(C)C(=O)O)cc2-c2ccc(C(F)(F)F)cc2)CC1 (stereo unspecified),–,3700,–,inactive,–,Active,–
CC(C)CC(C(=O)O)c1ccc(C(c2ccc(F)cc2)N2CCCCC2)c(-c2ccc(C(F)(F)F)cc2)c1 (stereo unspecified),–,120,–,inactive,–,Active,concentration at 4 h [8]: 5.7 µM; concentration at 4 h [9]: 32.2 µM; Activity [10]: 30%
CC(C)CCN(Cc1ccc(CC(=O)O)cc1-c1ccc(C(F)(F)F)cc1)c1ccc(C(F)(F)F)cc1,–,1000,–,–,–,–,concentration at 4 h [8]: 0.6 µM
CC1CCN([C@H](c2ccc(F)cc2)c2ccc([C@@H](C)C(=O)O)cc2-c2ccc(C(F)(F)F)cc2)CC1,–,–,–,inactive,–,–,Activity [16]: inactive; Activity [17]: Active; Activity [18]: Active; inhibition [19]: inactive; Activity [20]: Active; Activity [21]: inactive; Activity [22]: inactive
O=C(O)Cc1ccc(C(c2ccc(F)cc2)N2CCC(C(F)(F)F)CC2)c(-c2ccc(F)cc2)c1 (stereo unspecified),–,2300,–,inactive,–,Active,–
CC1CCN(C(c2ccc(F)cc2)c2ccc(C(C)C(=O)O)cc2-c2cnc(C(C)(C)C)nc2)CC1 (stereo unspecified),–,4500,–,inactive,–,Active,–
CC1CCN(C(c2ccc(C(F)(F)F)nc2)c2ccc(C(C)C(=O)O)cc2-c2ccc(C(F)(F)F)cc2)CC1 (stereo unspecified),25.2,580,10.9,inactive,23%,Active,–
O=C(O)Cc1ccc(C(c2ccc(F)cc2)N2CCC(C(F)(F)F)CC2)c(-c2ccc(C(F)(F)F)cc2)c1 (stereo unspecified),–,1100,–,inactive,–,Active,concentration at 4 h [8]: 7.4 µM; concentration at 4 h [9]: 26 µM; Activity [10]: 20%
CC1CCN(C(c2ccc(F)cc2)c2ccc(C(CC3CC3)C(=O)O)cc2-c2ccc(C(F)(F)F)cc2)CC1 (stereo unspecified),29.6,110,11.8,inactive,40%,Active,–
CC1CCN(C(c2ccc(F)cc2)c2ccc(CC(=O)O)cc2-c2ccc(C(F)(F)F)cc2)CC1 (stereo unspecified),–,2900,–,inactive,–,Active,–
CC1CCN(C(c2ccc(F)cc2)c2ccc(C3(C(=O)O)CC3)cc2-c2ccc(C(F)(F)F)cc2)CC1 (stereo unspecified),–,2200,–,inactive,–,Active,–
O=C(O)C1(c2ccc(-c3ccc(Cl)c(Cl)c3)c(F)c2)CC1,–,–,–,–,–,–,EC50 [7]: 40000 nM; Ratio EC50 [23]: 7
CC1CCN(C(c2ccc(F)cc2)c2ccc(C(C)(C)C(=O)O)cc2-c2ccc(C(F)(F)F)cc2)CC1 (stereo unspecified),22.8,450,16.1,inactive,30%,Active,Activity [24]: inactive
CCCC(C(=O)O)c1ccc(C(c2ccc(F)cc2)N2CCC(C)CC2)c(-c2ccc(C(F)(F)F)cc2)c1 (stereo unspecified),–,250,–,inactive,–,Active,–
CCC(C(=O)O)c1ccc(C(c2ccc(F)cc2)N2CCC(C)CC2)c(-c2ccc(C(F)(F)F)cc2)c1 (stereo unspecified),20.4,330,13,inactive,40%,Active,–
CC(C)(C)CC(C(=O)O)c1ccc(C(c2ccc(F)cc2)N2CCCCC2)c(-c2ccc(C(F)(F)F)cc2)c1 (stereo unspecified),–,40,–,inactive,–,Active,–
CC1CCN(C(c2ccc(F)c(F)c2)c2ccc(C(C)C(=O)O)cc2-c2ccc(C(F)(F)F)cc2)CC1 (stereo unspecified),20.8,250,12,inactive,40%,Active,–

# The next lines start with results.
concentration at 4 h [2] [µM],EC50 [4] [nM],concentration at 4 h [6] [µM],SMILES,Activity [1],Activity [3],Activity [5],also measured
27.2,390,18.4,CC1CCN(C(c2ccc(F)cc2)c2ccc(C(C)C(=O)O)cc2-c2ccc(C(F)(F)F)cc2)CC1 (racemic),inactive,45%,Active,–
–,2000,–,CC(C(=O)O)c1ccc(C(c2ccc(F)cc2)N2CCC(F)CC2)c(-c2ccc(C(F)(F)F)cc2)c1 (stereo unspecified),inactive,–,Active,–
–,> 10000,–,CC(C(=O)O)c1ccc(C(c2ccc(F)cc2)N2CCN(C)CC2)c(-c2ccc(C(F)(F)F)cc2)c1 (stereo unspecified),inactive,–,Active,–
–,400,–,CC(C(=O)O)c1ccc(C(c2ccc(F)cc2)N2CCC3(CC2)CC3)c(-c2ccc(C(F)(F)F)cc2)c1 (stereo unspecified),inactive,–,Active,–
–,1400,–,CC(C(=O)O)c1ccc(C(c2ccc(F)cc2)N2CCCCC2)c(-c2ccc(C(F)(F)F)cc2)c1 (stereo unspecified),inactive,–,Active,–
16.3,620,12.1,CC(C(=O)O)c1ccc(C(c2ccc(F)cc2)N2CC3CCCC3C2)c(-c2ccc(C(F)(F)F)cc2)c1 (stereo unspecified),inactive,30%,Active,–
–,2300,–,CC(C(=O)O)c1ccc(C(c2ccc(F)cc2)N2CCCC2)c(-c2ccc(C(F)(F)F)cc2)c1 (stereo unspecified),inactive,–,Active,–
5.3,170,2.5,CC(C(=O)O)c1ccc(C(c2ccc(F)cc2)N2CCCC(C)(C)C2)c(-c2ccc(C(F)(F)F)cc2)c1 (stereo unspecified),inactive,25%,Active,–
–,150,–,CC1CCN([C@@H](c2ccc(F)cc2)c2ccc([C@H](C)C(=O)O)cc2-c2ccc(C(F)(F)F)cc2)CC1,inactive,–,–,concentration [11]: 6.6 µM; EC50 [12]: 110 nM; EC50 [13]: 4600 nM; Activity [14]: 38%; concentration [15]: 7.4 µM
–,120,–,CC1CCN(C(c2ccc(F)cc2)c2ccc(C(C(=O)O)C(C)C)cc2-c2ccc(C(F)(F)F)cc2)CC1 (stereo unspecified),inactive,–,Active,–
21.7,180,14.4,CC(C(=O)O)c1ccc(C(c2ccc(F)cc2)N2CCC(C(F)(F)F)CC2)c(-c2ccc(C(F)(F)F)cc2)c1 (stereo unspecified),inactive,40%,Active,–
27.2,300,25.3,CC(C(=O)O)c1ccc(C(c2ccc(F)cc2)N2CCC(C)(C)CC2)c(-c2ccc(C(F)(F)F)cc2)c1 (stereo unspecified),inactive,30%,Active,–
27.1,420,19.4,CC1CCN(C(c2ccc(Cl)cc2)c2ccc(C(C)C(=O)O)cc2-c2ccc(C(F)(F)F)cc2)CC1 (stereo unspecified),inactive,25%,Active,–
10.7,390,3.1,CC(C(=O)O)c1ccc(C(c2ccc(F)cc2)N2CC3CCC(C3)C2)c(-c2ccc(C(F)(F)F)cc2)c1 (stereo unspecified),inactive,25%,Active,–

# From ChEMBL document CHEMBL2146445, “Discovery of BIIB042, a Potent, Selective, and Orally Bioavailable γ-Secretase Modulator” (ACS Med Chem Lett, 2011)
